Measurements from ChEMBL document CHEMBL1155528, “1,4-dihydropyrazolo[4,3-d]imidazole phenyl derivatives: a novel type II Raf kinase inhibitors” (Bioorg Med Chem Lett, 2010).
pIC50: −log10 of the molar value. Each block holds one molecule with its values, some of them ahead of it. Activity calls are given as the source filed them. The calls are words filed in the database; no cut-off is given here.

Key:
[1] = (§1) Antiproliferative activity against human WM3629 cells after 24 hrs by MTT assay; type: functional; details: WM3629, 24 h
Procedure, shortened: (§2)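 WM3629 cells (Wistar Institute) were kept in Tu2% medium. GI50 was determined by MTT as for A375P: 5 × 10³ cells/well, 24 h settling, 12-point threefold serial dilutions, and absorbance at 590 nm.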

[2] = (§3) Antiproliferative activity against human A375P cells after 24 hrs by MTT assay; type: functional
Procedure, shortened: (§4)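 A375P cells (ATCC) grown in DMEM with 10% FBS and 1% penicillin/streptomycin at 37 °C, 5% CO2. Detached with 0.05% trypsin–0.02% EDTA, seeded at 5 × 10³ cells/well, and left 24 h before 12-point threefold serial dilutions were added. Viability was read by MTT reduction (CellTiter 96) at 590 nm, and GI50 was derived.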

WM3629 = test: as §1; type: functional; procedure, shortened: as §2
A375P = test: as §3; type: functional; procedure, shortened: as §4
[3] = target: Tyrosine-protein kinase BTK (Homo sapiens) (UniProt Q06187); test: Inhibition of human BTK; details: concentration not given here
Procedure, shortened: (§5)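 Tested in an outsourced 30-kinase profiling service panel at a single concentration of 10, with percent inhibition reported.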

[4] = target: Insulin receptor (Homo sapiens) (UniProt P06213); test: Inhibition of human IR; details: concentration not given here; procedure, shortened: as §5
[5] = target: Ribosomal protein S6 kinase beta-1 (Homo sapiens) (UniProt P23443); test: Inhibition of human p701S6K; details: concentration not given here; procedure, shortened: as §5
[6] = target: Cyclin-dependent kinase 5/CDK5 activator 1 (Homo sapiens) (UniProt Q00535+Q15078); test: Inhibition of human CDK5/p35; type: protein-complex assay; details: concentration not given here; procedure, shortened: as §5
[7] = target: Vascular endothelial growth factor receptor 2 (Homo sapiens) (UniProt P35968); test: Inhibition of human KDR; details: concentration not given here; procedure, shortened: as §5
[8] = target: Fibroblast growth factor receptor 1 (Homo sapiens) (UniProt P11362); test: Inhibition of human FGFR1; details: concentration not given here; procedure, shortened: as §5
[9] = target: Hepatocyte growth factor receptor (Homo sapiens) (UniProt P08581); test: Inhibition of human Met; details: concentration not given here; procedure, shortened: as §5
[10] = target: Cyclin-dependent kinase 2/cyclin E1 (Homo sapiens) (UniProt P24864+P24941); test: Inhibition of human CDK2/cyclin E; type: protein-complex assay; details: concentration not given here; procedure, shortened: as §5
[11] = target: Insulin-like growth factor 1 receptor (Homo sapiens) (UniProt P08069); test: Inhibition of human IGF1R; details: concentration not given here; procedure, shortened: as §5
[12] = target: Macrophage colony-stimulating factor 1 receptor (Homo sapiens) (UniProt P07333); test: Inhibition of human FMS; details: concentration not given here; procedure, shortened: as §5
[13] = target: Aurora kinase A (Homo sapiens) (UniProt O14965); test: Inhibition of human aurora A; details: concentration not given here; procedure, shortened: as §5
[14] = target: Serine/threonine-protein kinase PLK1 (Homo sapiens) (UniProt P53350); test: Inhibition of human PLK1; details: concentration not given here; procedure, shortened: as §5
[15] = target: Tyrosine-protein kinase SYK (Homo sapiens) (UniProt P43405); test: Inhibition of human SYK; details: concentration not given here
[16] = target: T1, RAF proto-oncogene serine/threonine-protein kinase (Homo sapiens, UniProt P04049); test: Inhibition of human RAF; details: concentration not given here
Procedure, shortened: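 Human C-Raf (5–10 mU) incubated with 0.66 mg/mL myelin basic protein in 25 mM Tris pH 7.5, 0.02 mM EGTA, 10 mM Mg acetate. Spotted on P30 filter, washed in 75 mM phosphoric acid and methanol, then scintillation counted. Outsourced profiling service.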

[17] = target: T1, RAF proto-oncogene serine/threonine-protein kinase; test: Inhibition of human cRAF using [33P-ATP] as a substrate by scintillation counting; details: for pIC50: read-out: IC50
Procedure, shortened: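 Run 40 min at room temperature, then stopped with 3% phosphoric acid. Spotted on P30 filter mat, washed in 75 mM phosphoric acid and methanol, dried, and scintillation-counted. IC50 came from a profiler service.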

[18] = target: Receptor-type tyrosine-protein kinase FLT3 (Homo sapiens) (UniProt P36888); test: Inhibition of human Flt3; details: concentration not given here; procedure, shortened: as §5
[19] = target: Tyrosine-protein kinase receptor UFO (Homo sapiens) (UniProt P30530); test: Inhibition of human AXL; details: concentration not given here; procedure, shortened: as §5
[20] = target: Casein kinase II (Homo sapiens) (UniProt P67870+P68400+P19784); test: Inhibition of human CK2; type: protein-complex assay; details: concentration not given here; procedure, shortened: as §5
[21] = target: Inhibitor of nuclear factor kappa-B kinase subunit beta (Homo sapiens) (UniProt O14920); test: Inhibition of human IKK-beta; details: concentration not given here; procedure, shortened: as §5
[22] = target: Ephrin type-A receptor 1 (Homo sapiens) (UniProt P21709); test: Inhibition of human EphA1; details: concentration not given here; procedure, shortened: as §5
[23] = target: ALK tyrosine kinase receptor (Homo sapiens) (UniProt Q9UM73); test: Inhibition of human ALK; details: concentration not given here; procedure, shortened: as §5
[24] = target: Tyrosine-protein kinase ABL1 (Homo sapiens) (UniProt P00519); test: Inhibition of human ABL; details: concentration not given here; procedure, shortened: as §5
[25] = target: Cytoplasmic tyrosine-protein kinase BMX (Homo sapiens) (UniProt P51813); test: Inhibition of human BMX; details: concentration not given here; procedure, shortened: as §5
[26] = target: Tyrosine-protein kinase JAK2 (Homo sapiens) (UniProt O60674); test: Inhibition of human JAK2; details: concentration not given here; procedure, shortened: as §5
[27] = target: Platelet-derived growth factor receptor alpha (Homo sapiens) (UniProt P16234); test: Inhibition of human PDGFRalpha; details: concentration not given here; procedure, shortened: as §5
Rattus norvegicus = organism: Rattus norvegicus; test: Inhibition of rat AMPK; details: concentration not given here
Procedure, shortened: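 Part of an outsourced radiometric kinase panel of 30 kinases, tested at a single concentration of 10 µM. Read-out is percent inhibition of kinase activity.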

[28] = target: BDNF/NT-3 growth factors receptor (Homo sapiens) (UniProt Q16620); test: Inhibition of human TrkB; details: concentration not given here; procedure, shortened: as §5
[29] = target: Angiopoietin-1 receptor (Homo sapiens) (UniProt Q02763); test: Inhibition of human Tie2; details: concentration not given here; procedure, shortened: as §5
[30] = target: Mast/stem cell growth factor receptor Kit (Homo sapiens) (UniProt P10721); test: Inhibition of human cKIT; details: concentration not given here; procedure, shortened: as §5
[31] = target: Proto-oncogene tyrosine-protein kinase Src (Homo sapiens) (UniProt P12931); test: Inhibition of human cSRC; details: concentration not given here; procedure, shortened: as §5
Chain of Proto-oncogene tyrosine-protein kinase Src (Homo sapiens) (P12931 2-536 limits assumed): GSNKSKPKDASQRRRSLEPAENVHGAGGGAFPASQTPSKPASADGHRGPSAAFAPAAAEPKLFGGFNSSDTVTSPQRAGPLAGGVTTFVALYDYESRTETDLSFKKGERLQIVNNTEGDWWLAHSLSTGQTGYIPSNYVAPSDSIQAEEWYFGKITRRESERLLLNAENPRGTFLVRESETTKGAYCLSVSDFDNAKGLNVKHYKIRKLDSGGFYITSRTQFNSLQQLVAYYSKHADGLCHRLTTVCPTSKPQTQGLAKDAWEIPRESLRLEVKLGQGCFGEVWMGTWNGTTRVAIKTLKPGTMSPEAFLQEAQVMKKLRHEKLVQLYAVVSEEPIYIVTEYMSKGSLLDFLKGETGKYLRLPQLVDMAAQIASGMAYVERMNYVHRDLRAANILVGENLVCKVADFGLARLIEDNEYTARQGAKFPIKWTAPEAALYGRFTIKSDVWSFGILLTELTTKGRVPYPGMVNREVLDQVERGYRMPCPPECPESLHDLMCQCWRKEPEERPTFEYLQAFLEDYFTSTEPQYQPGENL

T1 sequence (P04049 whole entry): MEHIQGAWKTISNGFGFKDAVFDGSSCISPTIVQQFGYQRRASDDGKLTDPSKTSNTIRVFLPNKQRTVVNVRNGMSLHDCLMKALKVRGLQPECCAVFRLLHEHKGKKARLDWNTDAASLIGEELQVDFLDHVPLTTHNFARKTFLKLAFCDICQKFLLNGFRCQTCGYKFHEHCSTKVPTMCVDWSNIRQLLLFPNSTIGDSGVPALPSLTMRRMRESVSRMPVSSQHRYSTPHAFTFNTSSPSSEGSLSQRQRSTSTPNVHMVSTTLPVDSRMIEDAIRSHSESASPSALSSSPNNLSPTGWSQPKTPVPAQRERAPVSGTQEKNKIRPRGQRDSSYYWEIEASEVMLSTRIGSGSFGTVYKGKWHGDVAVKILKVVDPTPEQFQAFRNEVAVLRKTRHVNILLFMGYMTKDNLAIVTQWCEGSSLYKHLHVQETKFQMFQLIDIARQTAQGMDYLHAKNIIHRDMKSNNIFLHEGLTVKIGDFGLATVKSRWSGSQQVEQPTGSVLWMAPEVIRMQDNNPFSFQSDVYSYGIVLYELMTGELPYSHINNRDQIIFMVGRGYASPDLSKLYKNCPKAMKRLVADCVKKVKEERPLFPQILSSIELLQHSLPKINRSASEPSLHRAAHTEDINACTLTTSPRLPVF
Chain of Ephrin type-A receptor 1 (Homo sapiens) (P21709 whole entry): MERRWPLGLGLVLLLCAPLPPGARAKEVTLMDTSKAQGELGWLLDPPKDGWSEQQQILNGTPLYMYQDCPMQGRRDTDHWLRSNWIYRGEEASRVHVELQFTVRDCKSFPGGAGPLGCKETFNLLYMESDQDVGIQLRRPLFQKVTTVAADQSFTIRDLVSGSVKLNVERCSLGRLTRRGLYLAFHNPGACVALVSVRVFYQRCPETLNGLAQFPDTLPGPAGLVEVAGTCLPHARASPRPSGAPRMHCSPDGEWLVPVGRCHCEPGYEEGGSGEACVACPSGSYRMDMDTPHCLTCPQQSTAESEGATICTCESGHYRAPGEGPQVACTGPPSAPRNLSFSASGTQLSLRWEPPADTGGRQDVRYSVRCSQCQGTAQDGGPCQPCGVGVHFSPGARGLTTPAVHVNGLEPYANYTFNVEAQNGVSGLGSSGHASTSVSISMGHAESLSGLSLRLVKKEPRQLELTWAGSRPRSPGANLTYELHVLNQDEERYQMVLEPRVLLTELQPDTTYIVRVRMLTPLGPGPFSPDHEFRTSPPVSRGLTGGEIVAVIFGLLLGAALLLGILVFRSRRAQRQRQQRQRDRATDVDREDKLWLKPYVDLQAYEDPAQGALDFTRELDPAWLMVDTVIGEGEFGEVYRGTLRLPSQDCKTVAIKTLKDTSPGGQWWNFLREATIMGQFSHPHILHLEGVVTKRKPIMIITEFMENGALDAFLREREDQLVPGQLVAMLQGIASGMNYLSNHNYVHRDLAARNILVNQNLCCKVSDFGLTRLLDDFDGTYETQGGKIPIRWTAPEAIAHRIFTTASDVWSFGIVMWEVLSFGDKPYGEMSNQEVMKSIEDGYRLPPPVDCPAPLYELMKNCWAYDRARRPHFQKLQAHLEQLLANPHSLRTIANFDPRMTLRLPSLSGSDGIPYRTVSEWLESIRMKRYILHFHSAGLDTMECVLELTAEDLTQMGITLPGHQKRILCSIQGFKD
Chain of Tyrosine-protein kinase ABL1 (Homo sapiens) (P00519 whole entry): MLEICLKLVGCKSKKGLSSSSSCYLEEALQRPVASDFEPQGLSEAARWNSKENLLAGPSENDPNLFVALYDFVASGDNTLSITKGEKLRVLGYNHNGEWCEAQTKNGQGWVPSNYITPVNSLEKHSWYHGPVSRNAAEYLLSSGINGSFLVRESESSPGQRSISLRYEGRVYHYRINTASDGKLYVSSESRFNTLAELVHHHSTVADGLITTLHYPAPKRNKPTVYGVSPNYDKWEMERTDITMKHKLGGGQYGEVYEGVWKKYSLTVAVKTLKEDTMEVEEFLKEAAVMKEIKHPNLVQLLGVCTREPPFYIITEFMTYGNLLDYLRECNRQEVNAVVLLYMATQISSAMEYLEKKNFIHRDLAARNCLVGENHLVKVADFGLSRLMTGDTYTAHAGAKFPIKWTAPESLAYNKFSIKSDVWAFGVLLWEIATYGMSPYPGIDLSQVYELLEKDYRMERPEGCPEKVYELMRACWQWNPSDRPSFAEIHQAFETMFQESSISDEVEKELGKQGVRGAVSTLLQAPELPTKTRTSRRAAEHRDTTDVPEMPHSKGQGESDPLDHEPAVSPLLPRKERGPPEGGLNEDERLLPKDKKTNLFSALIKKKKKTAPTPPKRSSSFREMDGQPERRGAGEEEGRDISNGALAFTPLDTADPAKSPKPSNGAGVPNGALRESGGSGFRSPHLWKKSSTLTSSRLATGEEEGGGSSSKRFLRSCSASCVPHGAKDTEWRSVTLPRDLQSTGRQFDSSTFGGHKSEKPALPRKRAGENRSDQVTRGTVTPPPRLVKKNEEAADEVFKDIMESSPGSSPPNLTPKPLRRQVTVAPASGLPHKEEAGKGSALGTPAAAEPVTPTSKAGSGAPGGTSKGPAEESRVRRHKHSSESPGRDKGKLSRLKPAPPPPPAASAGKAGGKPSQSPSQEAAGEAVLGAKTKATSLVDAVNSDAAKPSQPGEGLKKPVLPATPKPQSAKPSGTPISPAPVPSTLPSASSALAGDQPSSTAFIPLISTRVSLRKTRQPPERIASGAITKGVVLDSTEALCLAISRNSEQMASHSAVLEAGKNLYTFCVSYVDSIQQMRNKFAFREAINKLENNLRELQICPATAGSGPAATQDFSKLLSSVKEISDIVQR
Chain of Cytoplasmic tyrosine-protein kinase BMX (Homo sapiens) (P51813 whole entry): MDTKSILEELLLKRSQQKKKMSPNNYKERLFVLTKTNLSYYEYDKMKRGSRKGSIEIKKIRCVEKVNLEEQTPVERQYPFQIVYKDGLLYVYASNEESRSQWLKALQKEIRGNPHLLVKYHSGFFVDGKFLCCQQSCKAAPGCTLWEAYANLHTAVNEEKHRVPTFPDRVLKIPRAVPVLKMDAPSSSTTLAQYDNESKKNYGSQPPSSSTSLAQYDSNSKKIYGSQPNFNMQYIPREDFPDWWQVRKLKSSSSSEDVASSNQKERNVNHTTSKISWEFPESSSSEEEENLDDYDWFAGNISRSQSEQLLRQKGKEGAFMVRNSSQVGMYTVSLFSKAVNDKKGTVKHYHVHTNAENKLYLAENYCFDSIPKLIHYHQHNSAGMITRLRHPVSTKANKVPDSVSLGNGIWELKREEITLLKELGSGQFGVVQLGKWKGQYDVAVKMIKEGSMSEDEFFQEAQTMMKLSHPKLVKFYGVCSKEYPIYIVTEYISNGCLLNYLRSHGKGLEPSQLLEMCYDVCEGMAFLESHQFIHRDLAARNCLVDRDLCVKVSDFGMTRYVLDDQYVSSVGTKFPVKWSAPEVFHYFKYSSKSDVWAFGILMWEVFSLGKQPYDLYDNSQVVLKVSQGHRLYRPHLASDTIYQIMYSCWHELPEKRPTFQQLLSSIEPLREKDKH
Chain of Aurora kinase A (Homo sapiens) (O14965 whole entry): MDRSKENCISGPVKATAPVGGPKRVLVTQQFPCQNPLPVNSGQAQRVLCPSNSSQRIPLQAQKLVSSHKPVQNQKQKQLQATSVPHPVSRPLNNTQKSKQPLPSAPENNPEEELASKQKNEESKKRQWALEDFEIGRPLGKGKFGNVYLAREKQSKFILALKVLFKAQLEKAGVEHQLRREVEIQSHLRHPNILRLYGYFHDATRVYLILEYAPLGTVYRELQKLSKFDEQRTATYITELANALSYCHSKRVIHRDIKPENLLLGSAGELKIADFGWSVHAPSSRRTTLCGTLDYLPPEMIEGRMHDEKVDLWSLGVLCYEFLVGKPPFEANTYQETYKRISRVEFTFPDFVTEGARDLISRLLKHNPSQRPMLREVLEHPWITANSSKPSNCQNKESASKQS
Chain of Serine/threonine-protein kinase PLK1 (Homo sapiens) (P53350 whole entry): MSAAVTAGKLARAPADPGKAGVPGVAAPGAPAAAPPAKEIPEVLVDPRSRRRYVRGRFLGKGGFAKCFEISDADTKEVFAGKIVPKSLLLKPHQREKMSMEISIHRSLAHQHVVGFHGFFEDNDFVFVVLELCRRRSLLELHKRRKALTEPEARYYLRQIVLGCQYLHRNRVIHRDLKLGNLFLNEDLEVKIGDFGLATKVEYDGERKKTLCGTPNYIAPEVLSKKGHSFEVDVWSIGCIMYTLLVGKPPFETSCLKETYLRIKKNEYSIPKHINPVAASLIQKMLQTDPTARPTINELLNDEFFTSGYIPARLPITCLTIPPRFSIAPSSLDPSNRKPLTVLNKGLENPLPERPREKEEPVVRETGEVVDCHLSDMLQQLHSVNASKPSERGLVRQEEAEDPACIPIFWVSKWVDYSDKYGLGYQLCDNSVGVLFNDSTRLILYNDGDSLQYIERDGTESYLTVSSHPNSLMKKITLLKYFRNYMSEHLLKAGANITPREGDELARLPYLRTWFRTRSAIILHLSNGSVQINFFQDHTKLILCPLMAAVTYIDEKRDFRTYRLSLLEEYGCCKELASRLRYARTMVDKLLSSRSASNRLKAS

Structure (SMILES): Cc1ccc(NC(=O)Nc2cc(N3CCOCC3)cc(C(F)(F)F)c2)cc1-c1nc2c(cnn2Cc2ccccc2)n1C
GI50 [1]: > 100 µM | GI50 [2]: > 100 µM

GI50 (A375P): inactive
Structure (SMILES): Cc1ccc(NC(=O)c2cc(N3CCOCC3)cc(C(F)(F)F)c2)cc1-c1nc2[nH]ncc2[nH]1
GI50 (WM3629): inactive

Structure (SMILES): COc1ccc(Cn2ncc3[nH]c(-c4cc(NC(=O)Nc5cc(Cl)cc(C(F)(F)F)c5)ccc4C)nc32)cc1
GI50 [1]: > 100 µM | GI50 [2]: > 100 µM

inhibition [3]: 10% | inhibition [4]: 0% | inhibition [5]: 4% | inhibition [6]: 0% | inhibition [7]: 8% | inhibition [8]: 26% | inhibition [9]: 0% | inhibition [10]: 33% | inhibition [11]: 35% | inhibition [12]: 42% | inhibition [13]: 10% | inhibition [14]: 8% | inhibition [15]: 16% | inhibition [16]: 96% | pIC50 [17]: 7.30 | inhibition [18]: 53% | inhibition [19]: 6% | inhibition [20]: 8% | inhibition [21]: 16% | inhibition [22]: 30% | inhibition [23]: 61% | inhibition [24]: 37% | inhibition [25]: 16% | inhibition [26]: 0% | inhibition [27]: 0% | inhibition (Rattus norvegicus): 5% | inhibition [28]: 62% | inhibition [29]: 82% | inhibition [30]: 0% | inhibition [31]: 20%
Structure (SMILES): Cc1cn(-c2cc(NC(=O)Nc3ccc(-c4nc5[nH]ncc5[nH]4)c(C)c3)cc(C(F)(F)F)c2)cn1
GI50 [1]: 0.86 µM | GI50 [2]: 2.24 µM

pIC50 [17]: 6.84
Structure (SMILES): Cc1ccc(NC(=O)c2cc(Cl)cc(C(F)(F)F)c2)cc1-c1nc2c(cnn2Cc2ccccc2)[nH]1
GI50 [1]: 1.14 µM | GI50 [2]: 2.06 µM

pIC50 [17]: 6.08
Structure (SMILES): COc1ccc(Cn2ncc3[nH]c(-c4cc(NC(=O)Nc5ccc(Cl)c(Cl)c5)ccc4C)nc32)cc1
GI50 [1]: 1.35 µM | GI50 [2]: 15.3 µM

GI50 (A375P): inactive
Structure (SMILES): Cc1ccc(NC(=O)Nc2cccc(Cl)c2Cl)cc1-c1nc2[nH]ncc2[nH]1
GI50 (WM3629): inactive

Structure (SMILES): Cc1ccc(NC(=O)Nc2c(F)cc(F)c(C)c2F)cc1-c1nc2c(cnn2Cc2ccccc2)[nH]1
GI50 [1]: 1.29 µM | GI50 [2]: 7.73 µM

Structure (SMILES): O=C(Nc1ccc(-c2nc3c(cnn3Cc3ccccc3)[nH]2)cc1)Nc1ccc(Cl)c(Cl)c1
GI50 [1]: 42.8 µM | GI50 [2]: > 100 µM

Structure (SMILES): COc1ccc(Cn2ncc3[nH]c(-c4cc(NC(=O)Nc5c(F)cc(F)c(C)c5F)ccc4C)nc32)cc1
GI50 [1]: > 100 µM | GI50 [2]: > 100 µM

Structure (SMILES): Cc1cc(NC(=O)Nc2cc(N3CCOCC3)cc(C(F)(F)F)c2)ccc1-c1nc2[nH]ncc2[nH]1
GI50 (WM3629): inactive | GI50 [2]: > 100 µM

GI50 (A375P): inactive
Structure (SMILES): Cc1ccc2nc(NC(=O)Nc3ccc(-c4nc5[nH]ncc5[nH]4)c(C)c3)sc2c1
GI50 (WM3629): inactive

Structure (SMILES): Cc1cc(NC(=O)Nc2cc(Cl)cc(C(F)(F)F)c2)ccc1-c1nc2[nH]ncc2[nH]1
GI50 [1]: 14.4 µM | GI50 [2]: > 100 µM

GI50 (A375P): inactive
Structure (SMILES): COc1ccc(Cn2ncc3[nH]c(-c4ccc(NC(=O)Nc5nc6ccc(C)cc6s5)cc4C)nc32)cc1
GI50 (WM3629): inactive

Structure (SMILES): COc1ccc(Cn2ncc3c2nc(-c2ccc(NC(=O)Nc4cc(Cl)cc(C(F)(F)F)c4)cc2C)n3C)cc1
GI50 [1]: 3.77 µM | GI50 [2]: 51.5 µM

pIC50 [17]: 6.43
Structure (SMILES): O=C(Nc1ccc(-c2nc3c(cnn3Cc3ccccc3)[nH]2)cc1)Nc1cc(Cl)cc(C(F)(F)F)c1
GI50 [1]: 0.75 µM | GI50 [2]: 6.65 µM

Structure (SMILES): Cc1ccc(NC(=O)Nc2cc(Cl)cc(C(F)(F)F)c2)cc1-c1nc2[nH]ncc2[nH]1
GI50 [1]: > 100 µM | GI50 [2]: > 100 µM

Structure (SMILES): Cc1ccc(NC(=O)Nc2cc(Cl)cc(C(F)(F)F)c2)cc1-c1nc2c(cnn2Cc2ccccc2)n1C
GI50 [1]: 5.85 µM | GI50 [2]: 56.3 µM

Structure (SMILES): COc1ccc(Cn2ncc3[nH]c(-c4ccc(NC(=O)Nc5cc(N6CCOCC6)cc(C(F)(F)F)c5)cc4C)nc32)cc1
GI50 [1]: > 100 µM | GI50 [2]: > 100 µM

pIC50 [17]: 7.12
Structure (SMILES): Cc1ccc(NC(=O)Nc2cc(Cl)cc(C(F)(F)F)c2)cc1-c1nc2c(cnn2Cc2ccccc2)[nH]1
GI50 [1]: 0.85 µM | GI50 [2]: 3.79 µM

Structure (SMILES): CNC(=O)c1cc(Oc2ccc(NC(=O)Nc3ccc(Cl)c(C(F)(F)F)c3)cc2)ccn1 [SORAFENIB]
GI50 [1]: 0.65 µM | GI50 [2]: 5.58 µM

GI50 (A375P): inactive
Structure (SMILES): Cc1cc(NC(=O)Nc2cccc(Cl)c2Cl)ccc1-c1nc2[nH]ncc2[nH]1
GI50 (WM3629): inactive

Structure (SMILES): Cc1c(F)cc(F)c(NC(=O)Nc2ccc(-c3nc4c(cnn4Cc4ccccc4)[nH]3)cc2)c1F
GI50 [1]: 0.98 µM | GI50 [2]: 51.7 µM

IC50 [17]: Not Active
Structure (SMILES): Cc1cc(NC(=O)Nc2cc(Cl)cc(C(F)(F)F)c2)ccc1-c1nc2c(cnn2Cc2ccccc2)n1C
GI50 [1]: 0.56 µM | GI50 [2]: 4.16 µM

pIC50 [17]: 6.81
Structure (SMILES): Cc1ccc(NC(=O)Nc2cc(N3CCOCC3)cc(C(F)(F)F)c2)cc1-c1nc2c(cnn2Cc2ccccc2)[nH]1
GI50 [1]: 0.72 µM | GI50 [2]: 4.29 µM
